Consider 9 compounds from ChEMBL document CHEMBL1156920, “Structural analogues of schweinfurthin F: probing the steric, electronic, and hydrophobic properties of the D-ring substructure” (Bioorg Med Chem, 2010).

For orientation: EC50 means the concentration that produces a half-maximal response. A higher EC50 goes with a less potent agent.

One assay deals with A549. Nature of the assay: Cytotoxicity against human A549 cells after 44 hrs by MTT assay. In kind it is functional, cell-based. The following applies: A549, 44 h. The essentials: (§1)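 SF-295 cells cultured in RPMI 1640 and A549 cells in F-12, each with 10% FBS, penicillin–streptomycin, amphotericin B and L-glutamine, at 37 °C in 5% CO2. Cells were grown to 60% confluency, then treated for 44 h. Medium was replaced with medium containing 0.06 mg/mL MTT (phenol red-free RPMI for SF-295) for 4 h. Acid/Triton/isopropanol stop solution was added, plates incubated overnight at 37 °C, OD read at 540 and 650 nm, and EC50 calculated.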

For the next assay, the system named is SF-295. Nature of the assay: Cytotoxicity against human SF295 cells after 44 hrs by MTT assay. Format: functional, cell-based. The following applies: SF-295, 44 h. The essentials:
as §1

With `CCCc1c(O)cc(/C=C/c2cc3c(c(OC)c2)O[C@]2(C)CC[C@@H](O)C(C)(C)[C@H]2C3)cc1O`, the half-maximal effective concentration (EC50) in the assay with A549 was above 10000 nM; in the assay on SF-295, 900 nM.
As to `COc1cc(/C=C/c2cc(O)c3ccoc3c2)cc2c1O[C@]1(C)CC[C@@H](O)C(C)(C)[C@H]1C2`, the concentration for a half-maximal effect (EC50) is above 10000 nM in the assay on A549 and 4800 nM in the assay on SF-295.
Take `C=CCc1c(O)cc(/C=C/c2cc3c(c(OC)c2)O[C@]2(C)CC[C@@H](O)C(C)(C)[C@H]2C3)cc1O`: the half-maximal effective concentration (EC50) in the assay with A549 was above 10000 nM; with SF-295 it was 1700 nM.
Regarding `COc1cc(CCc2cc(O)c(CCC(C)C)c(O)c2)cc2c1O[C@]1(C)CC[C@@H](O)C(C)(C)[C@H]1C2`, the concentration giving a half-maximal response (EC50) in the assay on A549 is above 10000 nM; in the assay with SF-295 it was 2800 nM.
For `COc1cc(/C=C/c2cc(O)c(CCCO)c(O)c2)cc2c1O[C@]1(C)CC[C@@H](O)C(C)(C)[C@H]1C2`, the concentration giving a half-maximal response (EC50) with A549 is above 10000 nM; in the assay with SF-295, 2500 nM.
Regarding `C#CCc1c(O)cc(/C=C/c2cc3c(c(OC)c2)O[C@]2(C)CC[C@@H](O)C(C)(C)[C@H]2C3)cc1O`, the results for the EC50 with A549 and in the assay on SF-295 were above 10000 nM and 1300 nM, respectively.
On the same counts, the results for `COc1cc(CCc2cc(O)c(CC=C(C)C)c(O)c2)cc2c1O[C@]1(C)CC[C@@H](O)C(C)(C)[C@H]1C2` are above 10000 nM and 2900 nM.
Regarding `COc1cc(/C=C\c2cc(O)c(C/C=C(\C)CCC=C(C)C)c(O)c2)cc2c1O[C@]1(C)CC[C@@H](O)C(C)(C)[C@H]1C2`, the concentration for a half-maximal effect (EC50) with A549 and in the assay on SF-295 was above 10000 nM each time.
Take `COc1cc(/C=C/c2cc(O)c3c(c2)OCC3)cc2c1O[C@]1(C)CC[C@@H](O)C(C)(C)[C@H]1C2`: the half-maximal effective concentration (EC50) with A549 is above 10000 nM; in the assay with SF-295 it was 2900 nM.
